Measurements taken from ChEMBL document CHEMBL4229364, “Structure-activity relationships of 2, 4-disubstituted pyrimidines as dual ERα/VEGFR-2 ligands with anti-breast cancer activity” (Eur J Med Chem, 2018).
Values belong to the compound of their own block, whether it stands above or below them. Active and inactive are the calls of the source. The rule behind the calls is not given here.

How the values were obtained:
HUVEC = test: Antiproliferative activity against HUVEC after 48 hrs by MTT assay; assay type: functional, cell-based; conditions: Homo sapiens
How it was run: (§1)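 MTT assay. Cells were grown in RPMI1640 with 10% FBS and penicillin/streptomycin at 37°C, 5% CO2, seeded at 1×10^5/mL and rested 24 h. Compound was added at 4×10^-5 to 1×10^-6 mol/L for 48 h; controls received 1% DMSO. MTT (5 mg/mL) was added for 4 h in the dark and the formazan dissolved in DMSO. A490 was read and IC50 derived.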

MCF7 [1] = test: Antiproliferative activity against human MCF7 cells after 48 hrs by MTT assay; assay type: functional, cell-based; conditions: MCF7, 48 h; how it was run: as §1
[2] = target: T1, Vascular endothelial growth factor receptor 2 (Homo sapiens, UniProt P35968); test: Inhibition of VEGFR2 (unknown origin) using TK substrate after 1 hr by HTRF assay
Ishikawa = test: Antiproliferative activity against human Ishikawa cells after 48 hrs by MTT assay; assay type: functional, cell-based; how it was run: as §1
[3] = target: T1, Vascular endothelial growth factor receptor 2; conditions: at 10 µM
Estrogen receptor = target: T2, Estrogen receptor (Homo sapiens, UniProt P03372); test: Displacement of Fluormone ES2 Green from full length human ER-alpha expressed in insect cells after 2 hrs by fluorescence polarization assay
T2 sequence (P03372 whole entry): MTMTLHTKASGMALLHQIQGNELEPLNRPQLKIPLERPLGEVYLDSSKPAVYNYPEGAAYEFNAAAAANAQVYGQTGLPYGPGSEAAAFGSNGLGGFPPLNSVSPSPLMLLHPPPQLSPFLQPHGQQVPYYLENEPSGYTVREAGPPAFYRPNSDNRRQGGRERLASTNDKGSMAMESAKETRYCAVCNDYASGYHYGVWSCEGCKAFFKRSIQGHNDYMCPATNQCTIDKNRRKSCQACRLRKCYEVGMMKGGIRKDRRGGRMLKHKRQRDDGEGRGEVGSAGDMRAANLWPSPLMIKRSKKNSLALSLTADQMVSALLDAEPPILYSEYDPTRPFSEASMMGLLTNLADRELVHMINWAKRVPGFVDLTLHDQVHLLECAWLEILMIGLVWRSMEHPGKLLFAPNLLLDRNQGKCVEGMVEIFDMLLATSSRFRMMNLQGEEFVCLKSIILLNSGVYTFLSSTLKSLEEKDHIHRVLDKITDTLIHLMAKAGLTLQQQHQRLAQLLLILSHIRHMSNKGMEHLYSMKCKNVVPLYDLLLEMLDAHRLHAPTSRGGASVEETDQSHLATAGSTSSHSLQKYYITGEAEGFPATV

MCF7 [4] = test: Potency index, ratio of tamoxifen IC50 to compound IC50 for antiproliferative activity against human MCF7 cells; assay type: functional
How it was run: (§2)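 Potency index is the reference drug's MCF-7 MTT IC50 divided by the compound's IC50. Reference drugs were tamoxifen or raloxifene. Cells received 48 h exposure over 4×10^-5 to 1×10^-6 mol/L with a 1% DMSO control, then A490 readout.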

MCF7 [5] = test: Effect on total RAF1 protein expression in human MCF7 cells at 0.5 uM after 24 hrs by Western blot analysis; assay type: ADME, cell-based; conditions: mcf7, 24 h
[6] = target: T1, Vascular endothelial growth factor receptor 2; conditions: HUVEC, at 1 µM
[7] = target: Mitogen-activated protein kinase; ERK1/ERK2 (Homo sapiens) (UniProt P27361+P28482); test: Inhibition of ERK1/ERK2 phosphorylation in human MCF7 cells at 0.5 uM after 24 hrs by Western blot analysis; assay type: cell-based
MCF7 [8] = test: Induction of apoptosis in human MCF7 cells assessed as live cells at 0.5 uM after 24 hrs by Annexin V-FITC/propidium iodide staining based flow cytometry (reference value: 87.5%); assay type: functional
Chorioallantoic membrane = test: In vivo antiangiogenic activity in chicken egg chorioallantoic membrane after 72 hrs; assay type: functional, organism-based; conditions: Gallus gallus
How it was run: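 Chick CAM assay. Fertilized eggs were incubated 7 days at 37°C, then a window of about 1 cm² was opened in the shell. […] Eggs were incubated a further 72 h at 37°C and 60% humidity. CAM was fixed in acetone/ethanol for 10 min and vessels imaged.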

MCF7 [9] = test: Induction of apoptosis in human MCF7 cells assessed as necrtotic cells at 1 uM after 24 hrs by Annexin V-FITC/propidium iodide staining based flow cytometry (reference value: 2.05%); assay type: functional
MCF7 [10] = test: Antimigratory activity against human MCF7 cells at 0.5 to 1 uM after 48 hrs by crystal violet staining based microscopic method; assay type: functional, cell-based
How it was run: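 Transwell assay on Matrigel-coated membranes, 5×10^4 cells per well. Cells were treated at plating. After 24 h the invading cells were fixed, with 48 h seeding. Cells were stained with crystal violet (0.1% in 20% methanol) and counted by microscopy. Treatments were 0.5 and 1 µM, with DMSO as vehicle control.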

T47D = test: Antiproliferative activity against human T47D cells after 48 hrs by MTT assay; assay type: functional, cell-based; how it was run: as §1
MCF7 [11] = test: Induction of apoptosis in human MCF7 cells assessed as early apoptotic cells at 0.5 uM after 24 hrs by Annexin V-FITC/propidium iodide staining based flow cytometry (reference value: 4.46%); assay type: functional
[12] = target: T3, Estrogen receptor (Homo sapiens) (UniProt P03372); test: Antagonist activity at ERalpha in human MCF7 cells assessed as reduction in E2-induced progesterone receptor mRNA level at 0.4 uM by RT-PCR method; assay type: cell-based
T3 sequence (whole entry): T2 sequence (P03372 whole entry)
How it was run: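 Quantitative RT-PCR of progesterone receptor mRNA in MCF-7 cells. RNA was reverse transcribed to cDNA and amplified with SYBR Green: 95°C 2 min, then 40 cycles of 95°C 10 s, 60°C 30 s, 95°C 10 s. Signal was normalized to GAPDH and quantified by ΔΔCT. Values are mean ± SD, n=3, compared against the E2 group.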

MDA-MB-231 = test: Antiproliferative activity against human MDA-MB-231 cells after 48 hrs by MTT assay; assay type: functional, cell-based; how it was run: as §1
MCF7 [13] = test: Induction of apoptosis in human MCF7 cells assessed as necrtotic cells at 0.5 uM after 24 hrs by Annexin V-FITC/propidium iodide staining based flow cytometry (reference value: 2.05%); assay type: functional
MCF7 [14] = test: Induction of apoptosis in human MCF7 cells assessed as early apoptotic cells at 1 uM after 24 hrs by Annexin V-FITC/propidium iodide staining based flow cytometry (reference value: 4.46%); assay type: functional
MCF7 [15] = test: Induction of apoptosis in human MCF7 cells assessed as live cells at 1 uM after 24 hrs by Annexin V-FITC/propidium iodide staining based flow cytometry (reference value: 87.5%); assay type: functional
MCF7 [16] = test: Induction of apoptosis in human MCF7 cells assessed as late apoptotic cells at 0.5 uM after 24 hrs by Annexin V-FITC/propidium iodide staining based flow cytometry (reference value: 6.01%); assay type: functional
MCF7 [17] = test: Potency index, ratio of raloxifene IC50 to compound IC50 for antiproliferative activity against human MCF7 cells; assay type: functional; how it was run: as §2
MCF7 [18] = test: Induction of apoptosis in human MCF7 cells assessed as late apoptotic cells at 1 uM after 24 hrs by Annexin V-FITC/propidium iodide staining based flow cytometry (reference value: 6.01%); assay type: functional
MCF7 [19] = test: Induction of apoptosis in human MCF7 cells after 24 hrs by Annexin V-FITC/propidium iodide staining based flow cytometry; assay type: functional, cell-based
[20] = target: RAF proto-oncogene serine/threonine-protein kinase (Homo sapiens) (UniProt P04049); test: Inhibition of RAF1 phosphorylation in human MCF7 cells at 0.5 uM after 24 hrs by Western blot analysis; assay type: cell-based
RAF proto-oncogene serine/threonine-protein kinase (Homo sapiens), sequence (P04049 whole entry): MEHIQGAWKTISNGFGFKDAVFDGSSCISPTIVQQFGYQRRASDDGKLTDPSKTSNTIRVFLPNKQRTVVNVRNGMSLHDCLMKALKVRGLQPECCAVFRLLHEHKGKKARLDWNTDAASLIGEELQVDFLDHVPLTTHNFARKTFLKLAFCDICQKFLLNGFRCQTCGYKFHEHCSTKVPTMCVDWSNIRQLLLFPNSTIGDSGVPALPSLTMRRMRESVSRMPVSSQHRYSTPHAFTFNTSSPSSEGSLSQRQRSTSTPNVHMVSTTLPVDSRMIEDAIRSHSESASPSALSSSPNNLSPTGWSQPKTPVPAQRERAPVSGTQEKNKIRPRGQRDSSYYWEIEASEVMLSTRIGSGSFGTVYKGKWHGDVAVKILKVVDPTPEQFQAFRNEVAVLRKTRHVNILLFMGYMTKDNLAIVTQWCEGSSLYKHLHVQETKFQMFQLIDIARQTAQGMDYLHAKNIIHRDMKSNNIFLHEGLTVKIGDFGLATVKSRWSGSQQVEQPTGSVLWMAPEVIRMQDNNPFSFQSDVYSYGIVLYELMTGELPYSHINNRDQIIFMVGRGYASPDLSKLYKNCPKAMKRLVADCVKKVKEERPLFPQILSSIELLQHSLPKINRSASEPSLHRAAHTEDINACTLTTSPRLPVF

T1 sequence (P35968 whole entry): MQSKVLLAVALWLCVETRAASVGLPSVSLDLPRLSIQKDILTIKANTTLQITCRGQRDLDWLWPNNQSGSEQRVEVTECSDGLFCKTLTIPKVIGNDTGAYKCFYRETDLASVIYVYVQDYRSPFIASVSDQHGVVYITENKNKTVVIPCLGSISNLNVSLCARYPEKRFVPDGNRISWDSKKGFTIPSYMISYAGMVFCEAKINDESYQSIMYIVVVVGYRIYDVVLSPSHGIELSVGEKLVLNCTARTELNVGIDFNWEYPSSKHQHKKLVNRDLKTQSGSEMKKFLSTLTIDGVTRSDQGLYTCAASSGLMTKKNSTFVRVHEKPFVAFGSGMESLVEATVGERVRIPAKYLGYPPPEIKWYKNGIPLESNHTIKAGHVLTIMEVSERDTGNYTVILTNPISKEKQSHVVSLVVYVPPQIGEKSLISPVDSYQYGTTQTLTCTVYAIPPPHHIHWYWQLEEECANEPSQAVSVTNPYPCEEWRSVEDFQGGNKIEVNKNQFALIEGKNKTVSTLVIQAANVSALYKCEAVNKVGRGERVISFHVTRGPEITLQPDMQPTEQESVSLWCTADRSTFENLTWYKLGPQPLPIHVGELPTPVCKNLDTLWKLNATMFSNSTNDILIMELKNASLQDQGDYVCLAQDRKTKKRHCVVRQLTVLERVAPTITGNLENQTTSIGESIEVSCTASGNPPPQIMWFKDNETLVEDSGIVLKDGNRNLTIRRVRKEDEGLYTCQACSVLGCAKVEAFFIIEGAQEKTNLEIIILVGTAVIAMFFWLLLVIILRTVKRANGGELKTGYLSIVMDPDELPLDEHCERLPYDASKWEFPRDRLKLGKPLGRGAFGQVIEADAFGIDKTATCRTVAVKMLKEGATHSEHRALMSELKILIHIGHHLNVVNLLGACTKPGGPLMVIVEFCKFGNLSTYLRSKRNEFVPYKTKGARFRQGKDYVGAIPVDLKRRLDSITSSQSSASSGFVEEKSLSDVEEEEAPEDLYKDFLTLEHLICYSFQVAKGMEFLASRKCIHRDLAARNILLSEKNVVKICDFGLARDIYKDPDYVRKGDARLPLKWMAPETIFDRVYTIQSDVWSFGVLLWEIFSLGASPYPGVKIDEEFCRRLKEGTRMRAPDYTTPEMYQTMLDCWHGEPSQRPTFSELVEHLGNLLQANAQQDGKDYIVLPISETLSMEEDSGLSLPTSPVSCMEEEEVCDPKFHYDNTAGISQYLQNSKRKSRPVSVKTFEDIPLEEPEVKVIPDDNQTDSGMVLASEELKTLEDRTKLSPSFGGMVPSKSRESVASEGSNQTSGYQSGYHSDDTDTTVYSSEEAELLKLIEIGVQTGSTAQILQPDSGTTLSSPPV
Mitogen-activated protein kinase; ERK1/ERK2 (Homo sapiens), sequence (P27361 whole entry, looked up): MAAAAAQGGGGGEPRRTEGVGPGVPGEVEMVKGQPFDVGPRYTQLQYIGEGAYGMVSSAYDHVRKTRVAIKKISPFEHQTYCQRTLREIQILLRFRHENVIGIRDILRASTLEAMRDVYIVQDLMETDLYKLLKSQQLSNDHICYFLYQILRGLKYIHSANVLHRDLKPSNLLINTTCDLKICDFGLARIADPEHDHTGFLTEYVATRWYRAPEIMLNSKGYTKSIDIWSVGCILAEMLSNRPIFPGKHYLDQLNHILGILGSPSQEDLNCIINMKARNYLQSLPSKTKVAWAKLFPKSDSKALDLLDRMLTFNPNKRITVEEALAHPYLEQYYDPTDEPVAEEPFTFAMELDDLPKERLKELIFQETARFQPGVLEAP
Mitogen-activated protein kinase; ERK1/ERK2 (Homo sapiens), sequence (P28482 whole entry, looked up): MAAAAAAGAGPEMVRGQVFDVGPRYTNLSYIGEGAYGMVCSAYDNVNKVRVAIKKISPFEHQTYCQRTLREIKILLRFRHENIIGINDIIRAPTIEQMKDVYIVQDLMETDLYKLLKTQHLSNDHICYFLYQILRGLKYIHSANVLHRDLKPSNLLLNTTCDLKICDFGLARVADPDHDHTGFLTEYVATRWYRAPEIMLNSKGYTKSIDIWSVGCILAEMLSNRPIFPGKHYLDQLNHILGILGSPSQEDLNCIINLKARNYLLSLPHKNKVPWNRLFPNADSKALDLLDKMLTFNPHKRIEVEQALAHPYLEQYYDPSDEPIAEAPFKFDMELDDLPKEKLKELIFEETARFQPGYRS

- IC50 (MCF7 [1]): > 40 µM
- IC50 [2]: 0.203 µM
- inhibition [3]: 87.3%
Compound: COc1ccc(-c2nc(Cl)c(-c3ccccc3)c(Nc3ccc(NC(=O)CN4CCCC4)cc3)n2)cc1
- IC50 (HUVEC): > 40 µM
- IC50 (Ishikawa): > 40 µM

- IC50 (MCF7 [1]): 17.7 µM
- IC50 [2]: > 1 µM
- inhibition [3]: 50.8%
Compound: COc1ccc(-c2nc(Cl)c(-c3ccccc3)c(Nc3ccc(NC(=O)CN(C)C)cc3)n2)cc1
- IC50 (HUVEC): 10.3 µM
- IC50 (Ishikawa): 17.1 µM

- IC50 (MCF7 [1]): 7.56 µM
- IC50 [2]: > 1 µM
- inhibition [3]: 50.9%
Compound: COc1ccc(-c2nc(Cl)c(-c3ccccc3)c(Nc3ccc(OCCN(C)C)cc3)n2)cc1
- IC50 (HUVEC): 14.2 µM
- IC50 (Ishikawa): 6.34 µM

- IC50 (MCF7 [1]): 8.59 µM
- IC50 [2]: 0.067 µM
- inhibition [3]: 90.3%
Compound: CCN(CC)CCOc1ccc(Nc2nc(-c3ccc(OC)cc3)nc(Cl)c2-c2ccccc2)cc1
- IC50 (HUVEC): 4.34 µM
- IC50 (Ishikawa): 9.98 µM

- IC50 (Estrogen receptor): 3.42 µM
- IC50 (MCF7 [1]): 33.1 µM
- IC50 [2]: > 1 µM
- inhibition [3]: 68.5%
Compound: CN(C)CCOc1ccc(Nc2nc(-c3ccc(O)cc3)nc(Cl)c2-c2ccccc2)cc1
- IC50 (HUVEC): 13.8 µM
- IC50 (Ishikawa): 37.1 µM

The next lines start with the compound.

Compound: COc1ccc(-c2nc(Cl)cc(Nc3ccc(OCCN4CCCC4)cc3)n2)cc1
- IC50 (HUVEC): 11.3 µM
- IC50 (MCF7 [1]): 43.7 µM
- IC50 [2]: > 1 µM
- IC50 (Ishikawa): 17.3 µM
- inhibition [3]: 51.9%

Compound: COc1ccc(-c2nc(Cl)c(-c3ccccc3)c(Oc3ccc(OCCN4CCCC4)cc3)n2)cc1
- IC50 (Estrogen receptor): 2.17 µM
- IC50 (HUVEC): 10.6 µM
- IC50 (MCF7 [1]): 32.4 µM
- IC50 [2]: > 1 µM
- IC50 (Ishikawa): 14.1 µM
- inhibition [3]: 75.3%

Compound: CCN(CC)CCOc1ccc(Nc2nc(-c3ccc(O)cc3)nc(Cl)c2-c2ccccc2)cc1
- IC50 (HUVEC): 8.81 µM
- IC50 (MCF7 [1]): 35.6 µM
- IC50 [2]: > 1 µM
- IC50 (Ishikawa): 12 µM
- inhibition [3]: 76.9%

Compound: CCN(CC)CCOc1ccc(Nc2cc(Cl)nc(-c3ccc(OC)cc3)n2)cc1
- IC50 (Estrogen receptor): 4.74 µM
- IC50 (HUVEC): 9.24 µM
- IC50 (MCF7 [1]): 36.8 µM
- IC50 [2]: 0.174 µM
- IC50 (Ishikawa): 11.7 µM
- inhibition [3]: 89.7%

Compound: COc1ccc(-c2nc(Cl)cc(Nc3ccc(OCCN(C)C)cc3)n2)cc1
- IC50 (HUVEC): 6.31 µM
- IC50 (MCF7 [1]): 3.54 µM
- IC50 [2]: > 1 µM
- IC50 (Ishikawa): 5.67 µM
- inhibition [3]: 40%

Compound: Oc1ccc(-c2nc(Cl)c(-c3ccccc3)c(Oc3ccc(OCCN4CCCC4)cc3)n2)cc1
- Ratio IC50 (MCF7 [4]): 19 - 20
- Activity (MCF7 [5]): Non-Toxic
- inhibition [6]: Active
- inhibition [7]: Active
- IC50 (Estrogen receptor): 1.64 µM
- Activity (MCF7 [8]): 75.5%
- Activity (Chorioallantoic membrane): Dose-dependent effect
- Activity (MCF7 [9]): 0.9%
- IC50 (HUVEC): 4.57 µM
- Activity (MCF7 [10]): Active
- IC50 (MCF7 [1]): 0.81 µM
- IC50 [2]: 0.085 µM
- Activity (T47D): Dose-dependent effect
- IC50 (T47D): 2.73 µM
- Activity (MCF7 [11]): 8.89%
- IC50 (Ishikawa): 5.93 µM
- inhibition [12]: Active
- Activity (MDA-MB-231): Dose-dependent effect
- IC50 (MDA-MB-231; MDA-MB-231, 48 h): 3.81 µM
- Activity (MCF7 [13]): 1.11%
- Activity (MCF7 [14]): 5.49%
- Activity (MCF7 [15]): 65.7%
- Activity (MCF7 [16]): 14.5%
- inhibition [3]: 91.1%
- Ratio IC50 (MCF7 [17]): 16
- Activity (MCF7 [18]): 28%
- Activity (MCF7 [19]): Dose-dependent effect
- inhibition [20]: Active

Compound: COc1ccc(-c2nc(Cl)c(-c3ccccc3)c(Nc3ccc(OCCN4CCCC4)cc3)n2)cc1
- IC50 (HUVEC): 5.02 µM
- IC50 (MCF7 [1]): 7.84 µM
- IC50 [2]: > 1 µM
- IC50 (Ishikawa): 3.81 µM
- inhibition [3]: 49.4%
